Calls of active or inactive are those of the source.
Tests used:
[1] = target: T1, Fatty-acid amide hydrolase 1 (Homo sapiens) (UniProt O00519); experiment: Inhibition of FAAH in human brain at 10 uM in presence of FP-rhodamine by competitive activity-based protein profiling method; format: tissue-based
T1 sequence (whole entry): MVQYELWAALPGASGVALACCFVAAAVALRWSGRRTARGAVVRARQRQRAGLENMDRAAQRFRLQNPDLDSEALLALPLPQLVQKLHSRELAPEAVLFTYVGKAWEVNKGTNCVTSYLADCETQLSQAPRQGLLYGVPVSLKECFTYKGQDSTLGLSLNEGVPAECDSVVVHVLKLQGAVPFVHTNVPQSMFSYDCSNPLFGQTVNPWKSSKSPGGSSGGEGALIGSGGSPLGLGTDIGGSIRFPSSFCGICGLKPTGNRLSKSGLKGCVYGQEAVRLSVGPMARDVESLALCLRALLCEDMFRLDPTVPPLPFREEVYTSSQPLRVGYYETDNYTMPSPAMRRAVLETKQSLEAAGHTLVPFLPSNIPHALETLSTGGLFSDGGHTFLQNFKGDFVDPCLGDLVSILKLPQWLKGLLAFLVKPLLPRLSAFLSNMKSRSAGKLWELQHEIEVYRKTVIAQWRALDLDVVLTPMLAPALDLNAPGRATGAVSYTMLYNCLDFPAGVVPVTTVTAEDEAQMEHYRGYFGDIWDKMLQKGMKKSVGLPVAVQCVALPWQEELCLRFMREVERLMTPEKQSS
Outline: (§1)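 Competitive ABPP on human and mouse brain, liver and heart proteomes (membrane and soluble fractions), exposed to compound at 10 or 100 μM or to DMSO. Serine hydrolases were then labeled with FP-rhodamine. Gels were read by fluorescence scanning, and loss of band labeling (FAAH or other hydrolases by kDa) was judged.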

[2] = target: T2, Fatty-acid amide hydrolase 1 (Homo sapiens, UniProt O00519); experiment: Inhibition of human FAAH assessed as kinact/Ki ratio incubated for 30 min in presence of glutamate dehydrogenase by 384-well format microplate reader assay
T2 sequence (O00519 whole entry): T1 sequence (whole entry)

[3] = target: T3, Fatty-acid amide hydrolase 1 (Mus musculus) (UniProt O08914); experiment: Inhibition of FAAH in mouse brain at 100 uM in presence of FP-rhodamine by competitive activity-based protein profiling method; format: tissue-based; outline: as §1
T3 sequence (whole entry): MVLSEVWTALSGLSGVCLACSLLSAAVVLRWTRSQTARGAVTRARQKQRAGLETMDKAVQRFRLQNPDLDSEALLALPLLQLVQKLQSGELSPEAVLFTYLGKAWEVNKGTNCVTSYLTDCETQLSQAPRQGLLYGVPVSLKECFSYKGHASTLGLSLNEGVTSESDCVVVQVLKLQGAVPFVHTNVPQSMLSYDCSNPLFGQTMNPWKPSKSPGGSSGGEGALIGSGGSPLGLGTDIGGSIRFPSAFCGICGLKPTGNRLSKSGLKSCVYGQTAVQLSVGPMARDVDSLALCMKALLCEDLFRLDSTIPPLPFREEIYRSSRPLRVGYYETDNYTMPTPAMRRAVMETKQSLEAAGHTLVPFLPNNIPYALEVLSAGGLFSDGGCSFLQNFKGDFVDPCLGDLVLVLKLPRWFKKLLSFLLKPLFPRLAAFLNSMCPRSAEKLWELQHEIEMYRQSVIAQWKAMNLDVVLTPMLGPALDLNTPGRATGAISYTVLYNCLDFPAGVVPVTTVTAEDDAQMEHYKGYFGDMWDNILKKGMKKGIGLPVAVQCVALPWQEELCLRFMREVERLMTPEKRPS

[4] = Ratio of drug concentration in rat brain to plasma at 1 mg/kg, po administered for 4 hrs by LC/MS analysis; format: ADME, organism-based; settings: brain and plasma
Outline: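 Male Sprague-Dawley rats received a single oral dose of 1 mg/kg. Plasma (ng/ml) and brain (ng/g tissue) drug levels were measured at 1, 2, 4, 8 and 24 h after dosing.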

[5] = target: T4, Fatty-acid amide hydrolase 1 (Rattus norvegicus) (UniProt P97612); experiment: In vivo inhibition of FAAH in CFA induced Sprague-Dawley rat brain assessed as elevation of NAE level at 0.1 to 10 mg/kg, po; format: functional, organism-based; settings: dose 0.1-10 mg/kg
T4 sequence (whole entry): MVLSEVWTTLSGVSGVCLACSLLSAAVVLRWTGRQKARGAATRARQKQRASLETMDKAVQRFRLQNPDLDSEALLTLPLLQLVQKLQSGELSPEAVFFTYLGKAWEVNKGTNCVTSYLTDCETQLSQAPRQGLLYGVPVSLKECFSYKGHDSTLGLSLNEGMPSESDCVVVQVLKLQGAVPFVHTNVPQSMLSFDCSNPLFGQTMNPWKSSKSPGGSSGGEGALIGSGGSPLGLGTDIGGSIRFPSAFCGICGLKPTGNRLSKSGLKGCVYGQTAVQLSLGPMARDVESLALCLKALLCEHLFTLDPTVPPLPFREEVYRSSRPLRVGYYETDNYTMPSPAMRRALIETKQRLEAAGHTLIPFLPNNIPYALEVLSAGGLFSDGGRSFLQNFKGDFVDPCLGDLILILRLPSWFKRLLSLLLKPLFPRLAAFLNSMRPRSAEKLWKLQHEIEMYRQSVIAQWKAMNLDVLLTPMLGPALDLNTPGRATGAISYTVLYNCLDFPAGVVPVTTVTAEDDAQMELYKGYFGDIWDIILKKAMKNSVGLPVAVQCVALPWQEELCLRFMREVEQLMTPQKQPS
Outline: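 Lipid (NAE) levels in rat brain and plasma measured by LC/MS after oral dosing in CFA rats; n = 3 rats/group. Time-course samples taken at 1, 2, 4, 8, 24 h after 1 mg/kg.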

[6] = Brain concentration in CFA induced Sprague-Dawley rat at 0.1 mg/kg, po by LC/MS analysis; format: ADME, organism-based; settings: in vivo, read-out: Ct
[7] = tested on: Rattus norvegicus; experiment: Antihyperalgesic activity in CFA induced Sprague-Dawley rat assessed as complete reduction of mechanical allodynia at 3 mg/kg, po in presence of CB1 antagonist SR141716 and CB2 antagonist SR144528 by von frey test; format: functional, organism-based
Outline: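 Male Sprague-Dawley rats (200–250 g) given 150 μl CFA (1 mg/ml in mineral oil) intraplantar in the hind paw. Mechanical paw withdrawal thresholds read with Von Frey hairs on day 5 postinjection. Dosed orally as nanocrystalline suspension in 2% polyvinylpyrrolidone/0.15% SDS in water, 10 ml/kg. PWTs taken 4 h postdose for dose-response, or at 1, 2, 4, 8, 24 h for time course.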

[8] = tested on: Mus musculus; experiment: Antinociceptive activity in C57BL6/J mouse assessed as effect in locomotive activity at 1 to 10 mg/kg, po administered for 4 hrs; format: functional, organism-based; settings: dose 1-10 mg/kg
Outline: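 Male C57BL/6J mice, 7 weeks old, n = 8/group, dosed orally at 1 or 10 mg/kg in PEG 300 (4 ml/kg). Tetrad tested 4 h postdose: locomotor activity, tail-immersion thermal nociception, catalepsy (assessed 60 s), body temperature. Means ± S.E.M. versus vehicle.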

inhibition [1]: Active
IC50 [2]: 10.7 nM
inhibition [3]: Active
Kp at 4 h [4]: 1.6
inhibition [5]: Active
concentration [6]: 38.9 nM
Compound: O=C(Nc1cccnn1)N1CCC(=Cc2cccc(Oc3ccc(C(F)(F)F)cn3)c2)CC1
Activity [7]: Active
Activity [8]: Non-Toxic
